In article PMC2998183 (Journal of nuclear medicine : official publication, Society …, 2010):
Blank lines part the entries; values can stand above or below the compound they belong to. Positions of bridges follow the written chain, without caps; N, C: chain ends. Non-standard residues stand in square brackets, D forms with d. No end group written: not given here. *: point of attachment. DOTA = O=C(O)CN1CCN(CC(=O)O)CCN(CC(=O)*)CCN(CC(=O)O)CC1; Nle = CCCC[C@H](N)C(=O)O

Legend:
[1] = system: B16/F1 melanoma-bearing C57 mice; assay: Biodistribution in B16/F1 melanoma-bearing C57 mice; type: in vivo, mouse
[2] = as above; type: in vivo, mouse; settings: female, C57, mouse, urine, iv, 0.037 MBq, total radioactivity, percent injected dose, 0.5 h post-injection
B16/F1 melanoma cells [3] = assay: Cellular efflux in B16/F1 melanoma cells; type: cell-based; settings: 2 h after incubating cells in culture medium
Procedure, shortened: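 B16/F1 cells were loaded with ¹¹¹In-labelled test compound for 2 h at 25°C, then given 2 ice-cold PBS rinses to remove non-specifically bound activity. Radioactivity released into the culture medium was monitored. At 20, 40, 60, 90 and 120 min, cell-surface and intracellular radioactivity were collected separately and gamma-counted.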

[4] = In vitro serum stability in mouse serum monitored by RP-HPLC; type: in vitro ADME; settings: 37 °C, 24 h
Procedure, shortened: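 Test compound was labelled with ¹¹¹In in 0.5 M NH₄OAc pH 4.5 at 75°C for 45 min, and unbound ¹¹¹In was scavenged with EDTA. It was purified by C-18 RP-HPLC (20-min 18–28% acetonitrile gradient in 20 mM HCl). The purified label was incubated in mouse serum at 37°C for 24 h, with degradation monitored by RP-HPLC.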

B16/F1 melanoma cells [5] = assay: Cellular internalization in B16/F1 melanoma cells; type: cell-based; settings: 25°C
Procedure, shortened: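 B16/F1 cells, washed twice in binding medium (DMEM, 25 mM HEPES pH 7.4, 0.2% BSA, 0.3 mM 1,10-phenanthroline), incubated at 25°C for 20, 40, 60, 90 and 120 min (n=3) with ~200,000 cpm HPLC-purified ¹¹¹In-labelled test compound. Cells rinsed in ice-cold 0.2% BSA/0.01 M PBS pH 7.4. Membrane-bound activity stripped with 40 mM sodium acetate pH 4.5, 0.9% NaCl, 0.2% BSA. Internalized activity recovered by 1 N NaOH lysis (5 min). Both fractions gamma-counted.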

[6] = Urinary metabolites by RP-HPLC; type: in vivo, mouse; settings: urine, 2 h post-injection
Procedure, shortened: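 A C57 mouse bearing a B16/F1 flank tumour (1×10⁶ cells s.c., 10 days) received 37 MBq (1 mCi) ¹¹¹In-labelled test compound via the tail vein. It was euthanized at 2 h and urine collected. Urine was centrifuged at 16,000g for 5 min, and aliquots were analysed by RP-HPLC using a 20-min 18–28% acetonitrile/20 mM HCl gradient.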

MC1 receptor = settings: cited from earlier work
[7] = molecular target: melanocortin-1 (MC1) receptor (Mus musculus, UniProt Q01727); settings: read-out: MC1 receptor binding affinity; B16/F1 cells; ref [17], [21]; cited from earlier work
melanocortin-1 (MC1) receptor, sequence (Q01727 whole entry): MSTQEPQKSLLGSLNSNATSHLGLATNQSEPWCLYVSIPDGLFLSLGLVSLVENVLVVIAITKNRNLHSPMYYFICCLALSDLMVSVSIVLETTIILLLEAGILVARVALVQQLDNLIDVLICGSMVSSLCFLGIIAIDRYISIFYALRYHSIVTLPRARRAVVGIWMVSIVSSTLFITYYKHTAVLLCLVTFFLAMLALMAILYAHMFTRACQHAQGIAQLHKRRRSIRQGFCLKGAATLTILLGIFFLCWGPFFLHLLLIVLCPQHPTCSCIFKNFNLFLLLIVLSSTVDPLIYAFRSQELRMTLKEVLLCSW

[8] = system: B16/F1 melanoma-bearing C57 mice; settings: mouse, in vivo, 4 h; cited from earlier work

Tumor uptake with NDP-MSH co-injection as percent of tumor uptake without ([1]; 10 μg non-radiolabeled NDP-MSH co-injection, 2 h): 4.2%
Reduction of kidney uptake value by L-lysine co-injection ([1]; 2 h post-injection): 30%
Renal uptake value as percent of that of ^111In-DOTA-GlyGlu-CycMSH ([1]; 2 h post-injection): 72.8%
Tumor uptake value, times that of ^111In-DOTA-GlyGlu-CycMSH ([1]; 2 h post-injection): 1.86 times
Tumor uptake value, times that of ^111In-DOTA-Re(Arg^11)CCMSH ([1]; 2 h post-injection): 1.12 times
Renal uptake value as percent of that of ^111In-DOTA-GlyGlu-CycMSH ([1]; 4 h post-injection): 82.4%
Tumor uptake value, times that of ^111In-DOTA-Re(Arg^11)CCMSH ([1]; 4 h post-injection): 0.98 times
Tumor uptake value, times that of ^111In-DOTA-Re(Arg^11)CCMSH ([1]; 24 h post-injection): 1.29 times
Percent of tumor activity at 2 h post-injection remaining in tumors at 24 h ([1]; 24 h vs 2 h post-injection): 54.3%
dose excreted at 0.5 h [2]: 57 ± 3.91%
Stability in mouse serum [4]: stable
Urinary metabolite analysis by RP-HPLC [6]: remained intact
Compound: CCCC[C@H](NC(=O)CN1CCN(CC(=O)O)CCN(CC(=O)O)CCN(CC(=O)O)CC1)C(=O)N[C@H]1CC(=O)NCCCC[C@@H](C(N)=O)NC(=O)[C@H](Cc2c[nH]c3ccccc23)NC(=O)[C@H](CCCNC(=N)N)NC(=O)[C@@H](Cc2ccccc2)NC(=O)[C@H](Cc2c[nH]cn2)NC1=O [^111In-DOTA-Nle-CycMSHhex, metal not drawn]
Internalized activity remained inside the cells (B16/F1 melanoma cells [3]): 89.5±1.9%
Cellular uptake activity internalized (B16/F1 melanoma cells [5]; 20 min post incubation): 72.9±3.5%
Cellular uptake activity internalized (B16/F1 melanoma cells [5]; 120 min post incubation): 88.3±0.7%

Compound: Ac-Nle-c[Asp-His-DPhe-Arg-Trp-Lys(CONH2)] [MT-II]
MC1 receptor binding affinity compared with native α-MSH peptide (MC1 receptor; ref [27], [28]): higher MC1 receptor binding affinity
MC1 receptor dissociation rate compared with native α-MSH peptide (MC1 receptor; ref [27], [28]): slower MC1 receptor dissociation rate

Compound: DOTA-Gly-Glu-c[Lys-Nle-Glu-His-DPhe-Arg-Trp-Gly-Arg-Pro-Val-Asp] ({DOTA}-GEK[Nle]EH[dF]RWGRPVD; lactam 3-14; not fully specified) [DOTA-GlyGlu-CycMSH]
IC50 [7]: 0.9 nM

Compound: [Ac-Nle^4,Asp^5,D-Phe^7,Lys^11(pz-^99mTc(CO)3)]α-MSH4–11
Melanoma uptake [8]: 4.24 ± 0.94 %ID/g

Compound: [Nle^4, D-Phe^7]- α-MSH [NDP-MSH]
Affinity for the MC1 receptor present on the melanoma cells (MC1 receptor; stated without reference): picomolar

Compound: ^99mTc(CO)3-pz-βAla-Nle-cyclo[Asp-His-D-Phe-Arg-Trp-Lys]-NH2
Kidneys uptake [8]: 32.12 ± 1.57 %ID/g
Liver uptake [8]: 22.86 ± 1.17 %ID/g
Melanoma uptake [8]: 11.31 ± 1.81 %ID/g
